Measurements: ChEMBL document CHEMBL2093137, “WHO-TDR NTD Screening”
In brackets after ≈: the same amount, converted by molar mass.

Key:
Trypanosoma cruzi = assay: WHO-TDR: Chagas disease; type: functional, organism-based, Homo sapiens; settings: MRC5
How it was run: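 A diverse library of 10,000 compounds from Life Chemicals, filtered for drug-likeness and reactive groups, was screened against intracellular amastigotes of Trypanosoma cruzi Tulahuen CL2 beta-galactosidase strain. The parasites were grown in MRC-5SV2 human lung fibroblast host cells, and a reference drug served as positive control under previously published standard procedures. Antiparasitic potency is given as IC50.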

Plasmodium falciparum K1 = assay: WHO-TDR: Malaria; type: functional, organism-based, Homo sapiens; settings: Erythrocyte
How it was run: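 Previously published standard procedures, including a reference drug as positive control, were used to screen whole Plasmodium falciparum K1 parasites inside human red blood cells. IC50 is the measure of antiplasmodial potency. The compounds were a 10,000-member diverse Life Chemicals library.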

Leishmania infantum = assay: WHO-TDR: Leishmaniasis; type: functional, organism-based, Mus musculus; settings: Macrophage
How it was run: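 Intracellular amastigotes of Leishmania infantum MHOM/MA(BE)/67, hosted in murine peritoneal macrophages, were exposed to compounds from a 10,000-member diverse library supplied by Life Chemicals. The library had been filtered for drug-likeness and reactive groups. The reported IC50 expresses antiparasitic potency.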

Onchocerca ochengi = assay: WHO-TDR: Onchocerciasis; type: functional; design: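 at 12.5 µM on microfilariae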
How it was run: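 Percent inhibition and IC50 describe activity against microfilariae of Onchocerca ochengi or Onchocerca lienalis, used as animal-pathogen substitutes for the human parasite. The compounds tested made up a 10,000-member diverse library from Life Chemicals.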

[1] = WHO-TDR: Cytotoxicity; type: toxicity, cell-based; settings: human, MRC5 cells
Schistosoma mansoni = assay: WHO-TDR: Schistosomiasis; type: functional; design: concentration or dose not given beside the values
How it was run: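 Percent inhibition and IC50 describe activity against whole Schistosoma mansoni worms of the Puerto Rican strain, tested as larvae and/or adults. The compounds screened were a diverse set of 10,000 from Life Chemicals, filtered for drug-likeness and reactive groups. Testing followed previously published standard procedures, with a reference drug as positive control.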

Brugia malayi = assay: WHO-TDR: Lymphatic Filariasis; type: functional; design: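 tested at 10 µM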
How it was run: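 The screening set was a 10,000-compound diverse library from Life Chemicals, filtered for drug-likeness and for reactive groups. It was run against Brugia malayi microfilariae as whole organisms, using previously published standard procedures. Reference drugs acted as positive controls, and activity is reported both as percent inhibition and as IC50.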

[2] = tested on: Trypanosoma brucei brucei; assay: WHO-TDR: Human African Trypanosomiasis (HAT); type: functional, organism-based; settings: Squib-427
How it was run: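 In this whole-organism screen, the target was the bloodstream form of Trypanosoma brucei, strain Squib 427. A diverse set of 10,000 compounds from Life Chemicals, previously filtered for drug-likeness and reactive groups, was assayed by standard published procedures using reference drugs as positive controls. Each value is an IC50 for antiparasitic potency.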

SMILES | IC50 (Trypanosoma cruzi) | IC50 (Plasmodium falciparum K1) | IC50 (Leishmania infantum) | % Inhibition (Onchocerca ochengi) | IC50 [1] | % Inhibition (Schistosoma mansoni) | % Inhibition (Brugia malayi) | IC50 [2]
O=C(c1ccc(F)c(F)c1)N1CCN(c2nccn2-c2cccc(Cl)c2)CC1 | 11.4 µg/mL (≈ 28.2 µM) | > 13.2 µg/mL | 4.27 µg/mL (≈ 10.6 µM) | 100% | > 13.2 µg/mL | 0% | 0% | 3.83 µg/mL (≈ 9.51 µM)
Cn1nccc1C(=O)Nc1nc2c(s1)CSc1ccccc1-2 | 2.05 µg/mL (≈ 6.23 µM) | > 9.85 µg/mL | 3.19 µg/mL (≈ 9.71 µM) | 100% | 0.145 µg/mL (≈ 0.442 µM) | 100% | 0% | 0.315 µg/mL (≈ 0.959 µM)
O=S(=O)(c1ccc2ccccc2c1)N1CCN(c2ccc(Nc3cccnc3)nn2)CC1 | > 13.4 µg/mL | > 13.4 µg/mL | 0.434 µg/mL (≈ 0.972 µM) | 0% | > 13.4 µg/mL | 0% | 0% | > 13.4 µg/mL
O=C(CC1CCCC1)N1CCN(c2ccc(-c3ccccn3)nn2)CC1 | 0.466 µg/mL (≈ 1.33 µM) | 0.731 µg/mL (≈ 2.08 µM) | 0.341 µg/mL (≈ 0.97 µM) | 0% | 5.57 µg/mL (≈ 15.9 µM) | 33.3% | 33.33% | 0.409 µg/mL (≈ 1.16 µM)
O=C(Nc1ccc(F)cc1)Nc1cccc(-c2ccc(N3CCCC3)nn2)c1 | > 11.3 µg/mL | > 11.3 µg/mL | > 11.3 µg/mL | 100% | > 11.3 µg/mL | 0% | 0% | > 11.3 µg/mL
Cc1ccc(C)c2sc(N(CCCn3ccnc3)C(=O)Cc3ccc(F)cc3)nc12 | 0.495 µg/mL (≈ 1.17 µM) | 3.4 µg/mL (≈ 8.04 µM) | 4.46 µg/mL (≈ 10.6 µM) | 100% | 3.26 µg/mL (≈ 7.73 µM) | 0% | 0% | 3.98 µg/mL (≈ 9.41 µM)
CCOC(=O)c1sc(-c2ccccc2)cc1NC(=O)c1ccnn1C | > 10.7 µg/mL | > 10.7 µg/mL | 0.345 µg/mL (≈ 0.971 µM) | 0% | > 10.7 µg/mL | 0% | 0% | > 10.7 µg/mL
CCc1cccc2sc(NC(=O)C3CCCCN3S(C)(=O)=O)nc12 (stereo not drawn) | 3.8 µg/mL (≈ 10.3 µM) | > 11 µg/mL | > 11 µg/mL | 100% | > 11 µg/mL | 0% | 0% | 3.09 µg/mL (≈ 8.4 µM)
CSc1ccc2nc(N(Cc3cccnc3)C(=O)c3ccc(C(=O)c4ccccc4)cc3)sc2c1 | 0.874 µg/mL (≈ 1.76 µM) | > 14.9 µg/mL | > 14.9 µg/mL | 0% | > 14.9 µg/mL | 0% | 0% | > 14.9 µg/mL
Cc1ccnc(Nc2ccc(NCCNC(=O)Nc3ccc(F)cc3)nn2)c1 | > 11.4 µg/mL | > 11.4 µg/mL | > 11.4 µg/mL | 100% | > 11.4 µg/mL | 0% | 0% | > 11.4 µg/mL
O=C(NCCNc1ccc(Nc2ccccn2)nn1)c1ccc(C(F)(F)F)cc1 | > 12.1 µg/mL | 7.28 µg/mL (≈ 18.1 µM) | > 12.1 µg/mL | 100% | 7.71 µg/mL (≈ 19.2 µM) | 0% | 50% | 11 µg/mL (≈ 27.5 µM)
O=C(Nc1ccc2c(c1)N(C(=O)c1cccs1)CC2)c1cc2ccccc2oc1=O | > 12.5 µg/mL | > 12.5 µg/mL | 0.404 µg/mL (≈ 0.97 µM) | 0% | > 12.5 µg/mL | 16.7% | 0% | > 12.5 µg/mL
CCCc1nnc(NC(=O)CSc2ccc(NC(=O)c3cccs3)nn2)s1 | > 12.6 µg/mL | > 12.6 µg/mL | 0.408 µg/mL (≈ 0.97 µM) | 0% | > 12.6 µg/mL | 0% | 0% | > 12.6 µg/mL
COc1ccc(Cl)c2sc(N(CCCn3ccnc3)C(=O)c3cccc(F)c3)nc12 | 3.68 µg/mL (≈ 8.27 µM) | 3.63 µg/mL (≈ 8.15 µM) | > 14.4 µg/mL | 100% | 4.08 µg/mL (≈ 9.16 µM) | 0% | 0% | 4.67 µg/mL (≈ 10.5 µM)
COc1ccc(OC)c2sc(N(CC3CCCO3)C(=O)c3ccn(C)n3)nc12 (stereo not drawn) | > 12.1 µg/mL | > 12.1 µg/mL | 0.391 µg/mL (≈ 0.971 µM) | 0% | > 12.1 µg/mL | 16.7% | 0% | > 12.1 µg/mL
O=S(=O)(NCC(c1cccs1)N1CCOCC1)c1ccc(Cl)s1 (stereo not drawn) | > 11.8 µg/mL | > 11.8 µg/mL | > 11.8 µg/mL | 100% | > 11.8 µg/mL | 0% | 0% | > 11.8 µg/mL

SMILES | IC50 (Trypanosoma cruzi) | IC50 (Plasmodium falciparum K1) | IC50 (Leishmania infantum) | % Inhibition (Onchocerca ochengi) | IC50 [1] | % Inhibition (Schistosoma mansoni) | % Inhibition (Brugia malayi) | IC50 [2]
CC(=O)N1CCc2ccc(NC(=O)c3ccc(C(C)(C)C)cc3)cc21 | 0.3 µg/mL (≈ 0.892 µM) | > 10.1 µg/mL | > 10.1 µg/mL | 0% | > 10.1 µg/mL | 16.7% | 0% | > 10.1 µg/mL
COc1cccc(-c2cc(CC(=O)NCc3c(F)cccc3F)no2)c1 | > 10.8 µg/mL | > 10.8 µg/mL | 3.48 µg/mL (≈ 9.71 µM) | 100% | > 10.8 µg/mL | 0% | 0% | > 10.8 µg/mL
CSc1ccccc1NC(=O)c1ccc(Cl)s1 | > 8.51 µg/mL | > 8.51 µg/mL | > 8.51 µg/mL | 100% | > 8.51 µg/mL | 0% | 25% | > 8.51 µg/mL
CCOC(=O)c1sc(NC(=O)C2CCCCN2S(C)(=O)=O)cc1C (stereo not drawn) | 3.69 µg/mL (≈ 9.86 µM) | > 11.2 µg/mL | > 11.2 µg/mL | 100% | > 11.2 µg/mL | 0% | 0% | 3.82 µg/mL (≈ 10.2 µM)
O=C(CS(=O)(=O)Cc1ccccc1)Nc1cc(Cl)cc(Cl)c1 | > 10.7 µg/mL | > 10.7 µg/mL | > 10.7 µg/mL | 100% | > 10.7 µg/mL | 0% | 0% | > 10.7 µg/mL
Cc1ccnc(Nc2ccc(NCCNS(=O)(=O)c3cccc(Cl)c3)nn2)c1 | > 12.6 µg/mL | > 12.6 µg/mL | > 12.6 µg/mL | 100% | > 12.6 µg/mL | 0% | 0% | 4.02 µg/mL (≈ 9.6 µM)
CSc1cccc2sc(N3CCN(C(=O)c4ccccc4)CC3)nc12 | 4.19 µg/mL (≈ 11.3 µM) | > 11.1 µg/mL | > 11.1 µg/mL | 100% | > 11.1 µg/mL | 0% | 0% | > 11.1 µg/mL
O=C(CSC1=Nc2cccnc2Nc2ccccc21)Nc1ccc(F)c(F)c1 | > 11.9 µg/mL | 4.83 µg/mL (≈ 12.2 µM) | > 11.9 µg/mL | 100% | > 11.9 µg/mL | 0% | 0% | > 11.9 µg/mL
Cc1ccnc(Nc2ccc(N3CCN(C(=O)c4ccc(F)cc4)CC3)nn2)c1 | > 11.8 µg/mL | > 11.8 µg/mL | 0.381 µg/mL (≈ 0.971 µM) | 0% | > 11.8 µg/mL | 0% | 0% | > 11.8 µg/mL
CCOc1ncccc1C(=O)N1CCN(c2ccc(-c3ccc(Cl)cc3)nn2)CC1 | 8.92 µg/mL (≈ 21 µM) | > 12.7 µg/mL | > 12.7 µg/mL | 0% | > 12.7 µg/mL | 100% | 0% | > 12.7 µg/mL
Cc1ccnc(Nc2ccc(NCCNC(=O)c3cccc(C(F)(F)F)c3)nn2)c1 | > 12.5 µg/mL | 1.48 µg/mL (≈ 3.56 µM) | > 12.5 µg/mL | 100% | 9.41 µg/mL (≈ 22.6 µM) | 0% | 0% | > 12.5 µg/mL
O=C(Nc1nc2c(s1)CCCC2)C1CCN(S(=O)(=O)c2ccc(F)cc2)CC1 | 2.79 µg/mL (≈ 6.58 µM) | > 12.7 µg/mL | > 12.7 µg/mL | 100% | > 12.7 µg/mL | 0% | 0% | 4.07 µg/mL (≈ 9.6 µM)
CN(C)C(CNS(=O)(=O)c1ccc(Cl)s1)c1ccc(F)cc1 (stereo not drawn) | > 10.9 µg/mL | > 10.9 µg/mL | > 10.9 µg/mL | 100% | > 10.9 µg/mL | 0% | 0% | 3.44 µg/mL (≈ 9.49 µM)
O=S(=O)(CCCOc1ccc(F)cc1)NC1CCN(Cc2ccccc2)CC1 | > 12.2 µg/mL | > 12.2 µg/mL | > 12.2 µg/mL | 100% | > 12.2 µg/mL | 50% | 0% | 3.86 µg/mL (≈ 9.49 µM)
Cc1cc(-c2nnc(NC(=O)C3CCCCN3S(=O)(=O)c3cccs3)o2)nn1C (stereo not drawn) | 4.26 µg/mL (≈ 9.75 µM) | > 13.1 µg/mL | 4.24 µg/mL (≈ 9.71 µM) | 100% | 4.91 µg/mL (≈ 11.2 µM) | 0% | 33.33% | 4.14 µg/mL (≈ 9.49 µM)
